The nature of assay [1]: Inhibition of Staphylococcus aureus tyrosyl-tRNA synthetase. The gist of the method: (§1)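 Tritiated tyrosine aminoacylation at 37°C. Mix (final): 100 mM Tris/Cl pH 7.9, 50 mM KCl, 16 mM MgCl2, 5 mM ATP, 3 mM DTT, 4 mg/ml E. coli MRE600 tRNA, 10 µM L-tyrosine including 0.3 µM L-[ring-3,5-3H]tyrosine. TyrRS (0.2 nM) preincubated 10 min at room temperature with a range of inhibitor concentrations. TCA precipitation onto filters, scintillation counting. Linear rates, under 50% tRNA acylation; IC50 at half activity.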

Assay [2] in a line: Inhibition of Staphylococcus aureus tyrosyl-tRNA synthetase expressed in Escherichia coli assessed as reduction in tRNA aminoacylation pre-incubated for 10 mins before addition of Escherichia coli MRE600 tRNA and L-tyrosine. The gist of the method: as §1
The next assay has as its system Staphylococcus aureus. Put plainly: Antimicrobial activity against Staphylococcus aureus ATCC 6538 by MTT assay. The class given is functional. The procedure, abridged: (§2)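 Broth microdilution in LB medium with MTT read-out. Compound stock 1000 µg/ml in DMSO, diluted serially with sterile medium (50% v/v DMSO in PBS). Inoculum about 10^5 cfu/mL, incubated at 37°C. Then 3 mg/mL MTT in PBS added, 4-5 h at room temperature. Dye extracted with 10% SDS containing 5% isopropanol and HCl for 8-10 h. Absorbance at 570 nm gives MIC50.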

The subject of a further assay is Escherichia coli. Put plainly: Antimicrobial activity against Escherichia coli ATCC 8739 by MTT assay. Format: functional. The procedure, abridged:
as §2

The next assay has as its system Pseudomonas aeruginosa. Put plainly: Antimicrobial activity against Pseudomonas aeruginosa ATCC 9027 by MTT assay. Format: functional. The procedure, abridged: as §2

The structures appear in SMILES notation. Values after ≈ are worked out from the molar mass of the structure shown.

For `N[C@@H](Cc1ccc(O)cc1)C(=O)N[C@H](C(=O)O)[C@H]1[C@H](O)[C@]2(O)CO[C@@H]([C@@H]2O)N1O`, the half-inhibitory concentration (IC50) in assay [1] is less than 0.001 µM.
As for `Nc1ncnc2c1ncn2[C@@H]1O[C@H](COC(=O)c2cccc(F)c2)[C@@H](O)[C@H]1O`, in assay [2], the IC50 stood at 11 µM. Further, the MIC50 against Staphylococcus aureus was determined as 20.4 µg/mL (≈ 52.4 µM); against Escherichia coli, 5.3 µg/mL (≈ 13.6 µM); in the assay with Pseudomonas aeruginosa it was 3.5 µg/mL (≈ 8.99 µM).
In the same order, the values of `Nc1ncnc2c1ncn2[C@@H]1O[C@H](COC(=O)Cc2ccc(F)cc2)[C@@H](O)[C@H]1O` are 7.7 µM, more than 100 µg/mL, more than 100 µg/mL and 26.1 µg/mL (≈ 64.7 µM).
Turning to `CC1(C)O[C@@H]2[C@H](O1)[C@@H](COC(=O)Cc1ccccc1O)O[C@H]2n1cnc2c(N)ncnc21`, the IC50 in assay [2] was determined as 55 µM. For the same compound, the MIC50 against Staphylococcus aureus was more than 100 µg/mL; in the assay on Escherichia coli it was 37.2 µg/mL (≈ 84.3 µM); in the assay on Pseudomonas aeruginosa, 23 µg/mL (≈ 52.1 µM).
`CC1(C)O[C@@H]2[C@H](O1)[C@@H](COC(=O)Cc1ccc(Cl)cc1)O[C@H]2n1cnc2c(N)ncnc21`: in assay [2], the IC50 was found to be 8.4 µM. Moreover, the figures for the MIC50 in the assay with Staphylococcus aureus, against Escherichia coli and against Pseudomonas aeruginosa were 7.2 µg/mL (≈ 15.7 µM), 15.2 µg/mL (≈ 33.1 µM) and 30.6 µg/mL (≈ 66.5 µM), respectively.

The values above are taken from ChEMBL document CHEMBL3621182, “Adenosine analogs as inhibitors of tyrosyl-tRNA synthetase: Design, synthesis and antibacterial evaluation” (Bioorg Med Chem, 2015).
